FAS-TE inh = inhibitors of human fatty acid synthase thioesterase domain | recombinant FAS-TE, OMFH fluorogenic substrate, fluorescence endpoint | inhibition, % at 15 µM | 0.67% of 360,000 active | AID 602261;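 active = compounds whose normalised, plate-corrected inhibition of enzyme fluorescence in the single-dose primary screen is 50% or more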
JMJD2C inh = inhibitors of human GASC-1 (JMJD2C) demethylase. GST-JMJD2C(1-420) H3K9me3 demethylation, DELFIA europium. 0.069% of 330,000 active. inhibition, % at 2.35 µM. Q9H3R0;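 active = more than half of a compound's replicate wells show inhibition beyond 50%, single wells judged on their own value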;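 also: signal counts dimethyl H3K9 product captured on neutravidin plate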
Target sequence (Q9H3R0 1-420 limits assumed): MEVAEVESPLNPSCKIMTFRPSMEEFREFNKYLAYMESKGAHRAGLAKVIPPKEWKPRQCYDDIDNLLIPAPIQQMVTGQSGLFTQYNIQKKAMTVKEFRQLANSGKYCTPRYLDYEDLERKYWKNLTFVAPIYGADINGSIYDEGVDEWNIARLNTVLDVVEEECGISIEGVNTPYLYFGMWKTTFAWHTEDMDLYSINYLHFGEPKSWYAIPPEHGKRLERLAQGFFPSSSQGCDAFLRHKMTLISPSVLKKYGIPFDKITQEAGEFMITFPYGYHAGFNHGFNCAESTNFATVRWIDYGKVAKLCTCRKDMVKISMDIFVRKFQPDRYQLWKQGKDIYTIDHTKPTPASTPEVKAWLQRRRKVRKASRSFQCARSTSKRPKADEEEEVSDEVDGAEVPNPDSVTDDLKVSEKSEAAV
Arrestin-AP2 inh = human beta-arrestin and AP2 interaction inhibition. inhibition, % at 10 µM. 0.31% of 340,000 active. AID 504490. FITC-arrestin peptide / GST-AP2 beads, flow cytometry; AP2 beta2 appendage carries R879A mutation;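 active = inhibition above a set limit, near 3 SD of compounds lacking own fluorescence, cut at about 54% in these data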
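System: GST-AP2 R879A bound to glutathione beads, E. coli-expressed. Also added: 50 nM FITC-arrestin peptide. Schedule: compound with beads 12 min RT, then probe 1 h RT. Signal: bead flow cytometry, FITC channel. Read-out basis: percent response.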
SENP1 FRET inh = SENP1 (human) catalytic domain inhibition; Q9P0U3; recombinant SENP1 catalytic domain, CyPet-SUMO1-YPet FRET cleavage; inhibition, % at 10 µM; 0.21% of 360,000 active; AID 624204;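 active = inhibition at least 30% at 10 µM, raw YFP signal under a set limit, fluorescence ratio 0.5 to 1.5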
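Material: hSENP1 catalytic domain, recombinant; medium: Tris pH 8 with BME, BSA, NP40 and catalase; compound: single concentration of 10 µM compound, 0.5% DMSO final; technique: FRET read of cyan and yellow fluorescence; timing: 50 min enzyme reaction, room temperature, light-protected; reagent: SFCypet-SUMO1-SFYpet substrate at 25 nM; control set: no-enzyme low, enzyme-DMSO high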
FAS-TE inh conf = confirmation of human fatty acid synthase thioesterase inhibitors; shares compounds with FAS-TE inh; AID 624325; recombinant FAS-TE, OMFH fluorogenic substrate, fluorescence; inhibition, % at 15 µM; 45% of 2,300 active;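 active = compounds inhibiting the enzyme by at least 50% at 15 µM in any one of the replicates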
SENP1 conf = SENP1 (human) inhibition, single concentration confirmation; shares compounds with SENP1 FRET inh; recombinant SENP1, CyPet-SUMO1-YPet FRET cleavage; inhibition, % at 10 µM; 34% of 520 active; AID 651678; in the data active = inhibition mostly above about 35%, no sharp cut-off; inactive = mostly below about 32%
SENP1 kinetic = SENP1 (human) inhibition, kinetic confirmation | shares compounds with SENP1 FRET inh | 26% of 520 active | recombinant SENP1, CyPet-SUMO1-YPet FRET kinetic cleavage | inhibition, % at 10 µM; in the data active = inhibition mostly above about 32%, no sharp cut-off; inactive = mostly below about 29%
Hits are given with their value; - = inactive; . = no result shown. The list is not random: actives were taken first. Their share in the collection is about 1.1%.

SMILES	FAS-TE inh	JMJD2C inh	Arrestin-AP2 inh	SENP1 FRET inh	FAS-TE inh conf	others
Cc1sc2c(c1C)C(c1ccc(C(C)(C)C)cc1)=NCC(=O)N2CC(=O)Nc1nccs1	-	-	-	-	.
CCOC(=O)[C@]12Cc3cc(C)ccc3[C@H]1N(C1CCCCC1)C(=O)c1ccccc12	82	.	.	-	33
CCOC(=O)[C@]12Cc3ccccc3[C@H]1N(C(C)C)C(=O)c1ccccc12	-	.	.	-	.
CC1(CCCc2ccc(N(CCCl)CCCl)cc2)NC(=O)NC1=O (configuration not stated)	-	.	.	-	.
O=C1NC(=O)C(Sc2ccccc2[N+](=O)[O-])C(=O)N1	-	69	-	32	.	SENP1 conf=-;SENP1 kinetic=-
CCCCSP1(=S)NCCCN1	-	.	-	-	.
O=[N+]([O-])c1ccccc1Cl	-	-	-	-	.
CC1=NN=C(c2ccc(N)cc2)c2cc3c(cc2C1)OCO3	-	.	-	43	.	SENP1 conf=-;SENP1 kinetic=-
CCOC(=O)[C@]12Cc3cc(Cl)ccc3[C@H]1N(C)C(=O)c1cc(OC)ccc12	-	.	.	-	.
COc1ccc(P2(=O)Nc3ccccc3N2)cc1	-	-	-	38	.	SENP1 conf=94;SENP1 kinetic=60
COc1ccc2c(c1)NP(=S)(c1ccccc1)N2C (configuration not stated)	-	.	-	-	.
CCOC(=O)[C@]12Cc3c(cc(OC)c(OC)c3OC)[C@H]1N(C1CCCCC1)C(=O)c1ccccc12	81	.	.	-	62
COc1ccccc1-n1c(-c2cccs2)nc2ccccc2c1=O	-	-	-	-	.
CCN(CCCl)c1cc(CN(C)C)cc(NC(=O)c2ccc(C(=O)Nc3cc(CN(C)C)cc(N(CC)CCCl)c3)cc2)c1	51	.	-	-	-
CCOC(=O)[C@]12Cc3cc(OC)ccc3[C@H]1N(C)C(=O)c1cc(OC)ccc12	-	.	.	-	.
CCOC(=O)[C@]12Cc3ccc(C)cc3[C@H]1N(C1CCCCC1)C(=O)c1cc(OC)ccc12	77	.	.	-	28
CCCCCN1C(=O)c2cc(OC)ccc2[C@@]2(C(=O)OCC)Cc3cc(OC)ccc3[C@@H]12	52	.	.	-	-
CN1C(=O)C(=Cc2ccc(N3CCOCC3)o2)C(=O)N(C)C1=S	-	-	-	66	.	SENP1 conf=-;SENP1 kinetic=-
CCOC(=O)[C@]12Cc3ccc(C)cc3[C@H]1N(C1CCCCC1)C(=O)c1ccccc12	80	.	.	-	24
CCS(=O)(=O)Nc1cccc(C(=C2CCCCC2)c2cnc[nH]2)c1	-	.	-	-	.
CCN1C(=O)C(=Cc2ccc(N3CCOCC3)o2)C(=O)N(CC)C1=S	-	-	-	49	.	SENP1 conf=-;SENP1 kinetic=-
CCOC(=O)[C@]12Cc3cc(C)ccc3[C@H]1N(CCC(=O)OC)C(=O)c1ccccc12	-	.	.	-	.
O=C(C1CC(c2ccc(F)cc2)=NO1)N1CCC2(CC1)OCCO2 (configuration not stated)	-	-	-	-	.
CN1C(=O)C(=Cc2ccc(Sc3ccccc3)o2)C(=O)N(C)C1=S	-	-	-	-	.
CCOC(=O)[C@]12Cc3cc(Cl)ccc3[C@H]1N(C1CCCCC1)C(=O)c1cc(OC)ccc12	84	.	.	-	39
O=C(C1CC(c2ccc(Cl)c(Cl)c2)=NO1)N1CCC2(CC1)OCCO2 (configuration not stated)	57	-	-	-	66
O=C(O)c1cccc(NC(=O)N2C[C@H]3C[C@@H](C2)c2cccc(=O)n2C3)c1	-	-	-	-	.
Cc1nn(Cc2ccccc2)c(C)c1C(=O)OCC(=O)Nc1ccccc1SCC#N	-	-	-	48	.	SENP1 conf=-;SENP1 kinetic=-
CC(O)C1C=CC=CC(=O)OC2CC3OC4C5OC5(C)C(O)CC4(COC(=O)C(O)C(C)CCO1)C2(C)C31CO1 (configuration not stated)	-	.	-	-	.
